Results taken from ChEMBL document CHEMBL1641445, “Synthesis, antiprotozoal, antimicrobial, β-hematin inhibition, cytotoxicity and methemoglobin (MetHb) formation activities of bis(8-aminoquinolines)” (Bioorg Med Chem, 2011).
The source made the active and inactive calls. The calls are words filed in the database; no cut-off is given here.

Assays:
[1] = system: Nakaseomyces glabratus; test: Antifungal activity against Candida glabrata at 20 ug/ml; type: functional, organism-based
[2] = system: Plasmodium falciparum; test: Antimalarial activity against chloroquine-resistant Plasmodium falciparum W2 by LDH assay; type: functional, organism-based; settings: Plasmodium falciparum, W2; read-out: IC50
Method in brief: (§1)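 Antiplasmodial activity was measured in vitro against P. falciparum blood-stage cultures. Read-out was parasite lactate dehydrogenase (LDH) activity, with IC50 values expressed in µg/mL. The same protocol was used for the D6 and W2 strains.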

[3] = system: Staphylococcus aureus; test: Antibacterial activity against methicillin-resistant Staphylococcus aureus ATCC 43300 at 20 ug/ml by CLSI method; type: functional, organism-based
Method in brief: (§2)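 Broth dilution method (NCCLS M7-A5). […] MIC is the lowest concentration allowing no detectable growth. MBC is the lowest concentration killing the organism. Highest test concentration was 20 µg/mL.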

[4] = system: Staphylococcus aureus; test: Antibacterial activity against methicillin-resistant Staphylococcus aureus ATCC 43300 by CLSI method; type: functional, organism-based; method in brief: as §2
[5] = system: Vero; test: Cytotoxicity against african green monkey Vero cells up to 10 ug/ml by neutral red assay; type: cell-based; settings: chlorocebus sabaeus
Method in brief: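 Vero (monkey kidney) cells were exposed up to a highest concentration of 10 µg/mL. Viability was read by neutral red uptake.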

[6] = system: Leishmania donovani; test: Antileishmanial activity against promastigotes of Leishmania donovani by alamar blue assay; type: functional, organism-based; settings: for IC50: read-out: IC50
[7] = Inhibition of beta-hematin formation; type: functional
[8] = system: Plasmodium falciparum; test: Antimalarial activity against chloroquine-sensitive Plasmodium falciparum D6 by LDH assay; type: functional, organism-based; method in brief: as §1
[9] = system: Mycobacterium intracellulare; test: Antibacterial activity against Mycobacterium intracellular ATCC 23068 by CLSI method; type: functional, organism-based
[10] = system: Cryptococcus neoformans; test: Antifungal activity against Cryptococcus neoformans ATCC 90113; type: functional, organism-based
[11] = system: Aspergillus fumigatus; test: Antifungal activity against Aspergillus fumigatus ATCC 90906 at 20 ug/ml; type: functional, organism-based
[12] = system: Mycobacterium intracellulare; test: Antibacterial activity against Mycobacterium intracellular ATCC 23068 at 20 ug/ml by CLSI method; type: functional, organism-based
[13] = system: Candida albicans; test: Antifungal activity against Candida albicans ATCC 90028 at 20 ug/ml; type: functional, organism-based
[14] = Hematotoxicity against RBC assessed as formation of methemoglobin at 20 ug/ml relative to control; type: cell-based; settings: erythrocyte
Method in brief: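 Metabolism-linked methemoglobin toxicity in vitro. Percent MetHb formation was determined at 20 µg/mL of compound relative to vehicle control.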

[15] = system: Pichia kudriavzevii; test: Antifungal activity against Candida krusei at 20 ug/ml; type: functional, organism-based
[16] = system: Plasmodium berghei; test: Antimalarial activity against Plasmodium berghei infected in mouse assessed as complete elimination of malaria parasites from animals at 50 mg/kg, po qd for 4 days measured up to 60 days; type: functional, organism-based; parameters: dose 50 mg/kg
Method in brief: (§3)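 Rodent P. berghei (sensitive strain) blood-schizontocidal model, 6 mice per group. Compounds were given orally once daily for 4 days at 10, 25, 50 or 100 mg/kg/day. Cure meant complete parasite elimination with survival to day D+60.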

[17] = system: Plasmodium berghei; test: Antimalarial activity against Plasmodium berghei infected in mouse assessed as complete elimination of malaria parasites from animals at 100 mg/kg, po qd for 4 days measured up to 60 days; type: functional, organism-based; parameters: dose 100 mg/kg; method in brief: as §3
[18] = system: Plasmodium berghei; test: Antimalarial activity against Plasmodium berghei infected in mouse assessed as complete elimination of malaria parasites from animals at 25 mg/kg, po qd for 4 days measured up to 60 days; type: functional, organism-based; parameters: dose 25 mg/kg; method in brief: as §3
[19] = system: Plasmodium berghei; test: Antimalarial activity against Plasmodium berghei infected in mouse assessed as negative parasitemia level at 10 mg/kg, po qd for 4 days measured up to 7 days; type: functional, organism-based; parameters: dose 10 mg/kg
Method in brief: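 Mice infected with P. berghei (sensitive strain), 6 per group, dosed orally at 10–100 mg/kg/day × 4. Suppression meant negative parasitemia in all treated animals up to D+7. Survivors were counted at D+60.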

[20] = system: Staphylococcus aureus; test: Antibacterial activity against Staphylococcus aureus by CLSI method; type: functional, organism-based
[21] = system: Candida albicans; test: Antifungal activity against Candida albicans ATCC 90028; type: functional, organism-based
[22] = Plasmodium falciparum, D6, read-out: IC50

SMILES | Activity [1] | IC50 [2] [µg/mL] | IC50 [4] [µg/mL] | MIC [4] [µg/mL] | Activity [5] | IC90 ([6]; Leishmania donovani) [µg/mL] | IC50 [7] [µM] | IC50 [9] [µg/mL] | IC50 [10] [µg/mL] | MFC [10] [µg/mL] | MIC [10] [µg/mL] | Activity [11] | MBC [12] | MFC [13] | MIC [13] | Methemoglobin formation [14] [%] | Activity [15] | Activity [16] | Activity [17] | MIC [9] [µg/mL] | further results
COc1cc(NC(C)CCCNC(=O)C[C@H](N)C(=O)NCCCC(C)Nc2cc(OC)cc3cccnc23)c2ncccc2c1.Cl (stereo partly specified) | inactive | 3.8 | 15 | 20 | Non-toxic | 30 | 185 | 20 | 7.5 | 10 | 10 | inactive | inactive | inactive | inactive | 5.4 | inactive |  |  |  | MBC [3]: inactive; IC50 [8, 22]: 4.76 µg/mL; MIC [12]: inactive; IC50 [13]: Not Active
COc1cc(NC(C)CCCNC(=O)NC(CCCNC(=N)N)C(=O)NCCCC(C)Nc2cc(OC)cc3cccnc23)c2ncccc2c1 (single isomer, unassigned; 36) | inactive |  |  |  |  |  |  |  |  |  |  | inactive |  | inactive | inactive |  | inactive | inactive | Active |  | 
COc1cc(NC(C)CCCNCCNCCNCCCC(C)Nc2cc(OC)cc3cccnc23)c2ncccc2c1.Cl.Cl (stereo unspecified) | inactive | 1.5 |  |  | Non-toxic | 27 | 180 | 10 | 15 | 20 | 20 | inactive |  | inactive | inactive | 8.4 | inactive | Active | Active | 20 | IC50 [3]: Not Active; MBC [3]: inactive; MIC [3]: inactive; IC50 [8, 22]: 2.6 µg/mL; MBC [9]: 20 µg/mL; Activity [18]: Active; IC50 [13]: Not Active; Activity [19]: Active
COc1cc(NC(C)CCCN)c2ncccc2c1 (stereo unspecified) [PRIMAQUINE] |  |  |  |  | Non-toxic |  | > 1000 |  |  |  |  |  |  |  |  | 10 |  |  | inactive |  | IC90 [6]: inactive; Activity [19]: inactive
COc1cc(NC(C)CCCNC(=O)N[C@H](CCCN)C(=O)NCCCC(C)Nc2cc(OC)cc3ccc(C(C)(C)C)nc23)c2nc(C(C)(C)C)ccc2c1.Cl (stereo partly specified) | inactive | 0.3 | 1.78 | 5 | Non-toxic | 34 | 10.8 | 10 | 9.97 | 20 |  | inactive | inactive | inactive | inactive | 2.3 | inactive | Active | Active | 20 | MBC [4]: 5 µg/mL; IC50 ([6]; Leishmania donovani): 20 µg/mL; IC50 [20]: 2.73 µg/mL; MBC [20]: 5 µg/mL; MIC [20]: 5 µg/mL; IC50 [21]: > 20 µg/mL; Activity [18]: Active; Activity [19]: Active
COc1cc(NC(C)CCCNC(=O)CC[C@H](N)C(=O)NCCCC(C)Nc2cc(OC)cc3cccnc23)c2ncccc2c1.Cl (stereo partly specified) | inactive |  | 15 | 20 | Non-toxic | 35 | 85 | 15 | 15 | 20 | 20 | inactive | inactive | inactive | inactive | 13.35 | inactive | Active | Active | 20 | MBC [3]: inactive; IC50 ([6]; Leishmania donovani): 16 µg/mL; Activity [18]: Active; IC50 [13]: Not Active; Activity [19]: Active
CCCCCOc1c(OC)cc(NC(C)CCCNC(=S)NCCCC(C)Nc2cc(OC)c(OCCCCC)c3c(CC)ccnc23)c2nccc(CC)c12.Cl.Cl (stereo unspecified) | inactive | 4.76 | 3.5 | 5 | Non-toxic |  | > 1000 | 15 | 10 | 20 | 20 | inactive | inactive | inactive |  | 1.7 | inactive |  |  | 20 | MBC [4]: 10 µg/mL; IC90 [6]: inactive; IC50 ([6]; Leishmania donovani): 40 µg/mL; IC50 [21]: 10 µg/mL; MIC [21]: 20 µg/mL; IC50 [8]: Not Active
COc1cc(NC(C)CCCNC(=O)N[C@@H](CCCN)C(=O)NCCCC(C)Nc2cc(OC)cc3ccc(C(C)(C)C)nc23)c2nc(C(C)(C)C)ccc2c1.Cl (stereo partly specified) | inactive |  | 6.5 | 20 | Non-toxic | 33 | 152 | 15 | 15 |  | 20 | inactive | inactive | inactive | inactive | 0.2 | inactive |  |  |  | MBC [4]: 20 µg/mL; IC50 ([6]; Leishmania donovani): 18 µg/mL; IC50 [21]: 15 µg/mL; IC50 [8, 22]: 4 µg/mL
